Assay results reported in ChEMBL document CHEMBL5376013, “Design, synthesis and biological evaluation of novel morpholinopyrimidine-5-carbonitrile derivatives as dual PI3K/mTOR inhibitors” (RSC Med Chem, 2024).

Experiments:
Format in all cases: functional
Conditions in all cases: read-out: GI
K562 = test: Antitumor activity against human K562 cells assessed as growth inhibition at 10 uM relative to control
In short: (§1)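 After drug addition, plates were incubated 48 h at 37 °C under 5% CO2. Adherent cells were fixed with cold TCA (10% final, 60 min, 4 °C) and suspension cells with 16% final TCA. Staining used 0.4% SRB in 1% acetic acid, solubilized in 10 mM trizma, read at A515. Percent growth was calculated from time-zero, control and treated absorbances.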

IGROV-1 = test: Antitumor activity against human IGROV-1 cells assessed as growth inhibition at 10 uM relative to control; in short: as §1
MDA-MB-435 = test: Antitumor activity against human MDA-MB-435 cells assessed as growth inhibition at 10 uM relative to control; in short: as §1
SNB-75 = test: Antitumor activity against human SNB-75 cells assessed as growth inhibition at 10 uM relative to control
In short: (§2)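 Drug exposure 48 h at 37 °C, 5% CO2. Adherent cells fixed with cold TCA (10% final), suspension cells with TCA (16% final). Stained with 0.4% SRB in 1% acetic acid, dissolved in 10 mM Tris, A515. Growth relative to time-zero and untreated control.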

NCI-H460 = test: Antitumor activity against human NCI-H460 cells assessed as growth inhibition at 10 uM relative to control; in short: as §1
LOX IMVI = test: Antitumor activity against human LOX IMVI cells assessed as growth inhibition at 10 uM relative to control; in short: as §1
NCI-H322M = test: Antitumor activity against human NCI-H322M cells assessed as growth inhibition at 10 uM relative to control; in short: as §1
OVCAR-8 = test: Antitumor activity against human OVCAR-8 cells assessed as growth inhibition at 10 uM relative to control; in short: as §1
NCI-H226 = test: Antitumor activity against human NCI-H226 cells assessed as growth inhibition at 10 uM relative to control; in short: as §1
MDA-MB-231 = test: Antitumor activity against human MDA-MB-231 cells assessed as growth inhibition at 10 uM relative to control; in short: as §1
A549 = test: Antitumor activity against human A549 cells assessed as growth inhibition at 10 uM relative to control; in short: as §1
HT-29 = test: Antitumor activity against human HT-29 cells assessed as growth inhibition at 10 uM relative to control; in short: as §1
SW-620 = test: Antitumor activity against human SW-620 cells assessed as growth inhibition at 10 uM relative to control; in short: as §2
MDA-MB-468 = test: Antitumor activity against human MDA-MB-468 cells assessed as growth inhibition at 10 uM relative to control; in short: as §1
SK-MEL-28 = test: Antitumor activity against human SK-MEL-28 cells assessed as growth inhibition at 10 uM relative to control; in short: as §2
HL-60 = test: Antitumor activity against human HL-60 cells assessed as growth inhibition at 10 uM relative to control; in short: as §1
HCT-15 = test: Antitumor activity against human HCT-15 cells assessed as growth inhibition at 10 uM relative to control; in short: as §1
Malme-3M = test: Antitumor activity against human Malme-3M cells assessed as growth inhibition at 10 uM relative to control; in short: as §1
BT-549 = test: Antitumor activity against human BT-549 cells assessed as growth inhibition at 10 uM relative to control; in short: as §1
SF-539 = test: Antitumor activity against human SF-539 cells assessed as growth inhibition at 10 uM relative to control; in short: as §1
COLO 205 = test: Antitumor activity against human COLO 205 cells assessed as growth inhibition at 10 uM relative to control; in short: as §1
MOLT-4 = test: Antitumor activity against human MOLT-4 cells assessed as growth inhibition at 10 uM relative to control; in short: as §1
HOP-62 = test: Antitumor activity against human HOP-62 cells assessed as growth inhibition at 10 uM relative to control; in short: as §1
U-251 = test: Antitumor activity against human U-251 cells assessed as growth inhibition at 10 uM relative to control; in short: as §2
RPMI-8226 = test: Antitumor activity against human RPMI-8226 cells assessed as growth inhibition at 10 uM relative to control; in short: as §1
RXF 393 = test: Antitumor activity against human RXF 393 cells assessed as growth inhibition at 10 uM relative to control; in short: as §1
CAKI-1 = test: Antitumor activity against human CAKI-1 cells assessed as growth inhibition at 10 uM relative to control; in short: as §1
OVCAR-3 = test: Antitumor activity against human OVCAR-3 cells assessed as growth inhibition at 10 uM relative to control; in short: as §1
SR = test: Antitumor activity against human SR cells assessed as growth inhibition at 10 uM relative to control; in short: as §2
HCT-116 = test: Antitumor activity against human HCT-116 cells assessed as growth inhibition at 10 uM relative to control; in short: as §1
SNB-19 = test: Antitumor activity against human SNB-19 cells assessed as growth inhibition at 10 uM relative to control; in short: as §2
Hs-578T = test: Antitumor activity against human Hs-578T cells assessed as growth inhibition at 10 uM relative to control; in short: as §1
UO-31 = test: Antitumor activity against human UO-31 cells assessed as growth inhibition at 10 uM relative to control; in short: as §2
HCC 2998 = test: Antitumor activity against human HCC 2998 cells assessed as growth inhibition at 10 uM relative to control; in short: as §1
MCF7 = test: Antitumor activity against human MCF7 cells assessed as growth inhibition at 10 uM relative to control; in short: as §1
SN12C = test: Antitumor activity against human SN12C cells assessed as growth inhibition at 10 uM relative to control; in short: as §2
SK-MEL-2 = test: Antitumor activity against human SK-MEL-2 cells assessed as growth inhibition at 10 uM relative to control; in short: as §1
SK-MEL-5 = test: Antitumor activity against human SK-MEL-5 cells assessed as growth inhibition at 10 uM relative to control; in short: as §2
NCI-H522 = test: Antitumor activity against human NCI-H522 cells assessed as growth inhibition at 10 uM relative to control; in short: as §1
786-0 = test: Antitumor activity against human 786-0 cells assessed as growth inhibition at 10 uM relative to control; in short: as §1
OVCAR-5 = test: Antitumor activity against human OVCAR-5 cells assessed as growth inhibition at 10 uM relative to control; in short: as §1
CCRF-CEM = test: Antitumor activity against human CCRF-CEM cells assessed as growth inhibition at 10 uM relative to control; in short: as §1
T47D = test: Antitumor activity against human T47D cells assessed as growth inhibition at 10 uM relative to control; in short: as §2
EKVX = test: Antitumor activity against human EKVX cells assessed as growth inhibition at 10 uM relative to control; in short: as §1
NCI-H23 = test: Antitumor activity against human NCI-H23 cells assessed as growth inhibition at 10 uM relative to control; in short: as §1
KM12 = test: Antitumor activity against human KM12 cells assessed as growth inhibition at 10 uM relative to control; in short: as §1

N#Cc1c(-c2ccc(Cl)cc2)nc(NN)nc1N1CCOCC1
inhibition of growth at 10 µM (K562): < 1%
inhibition of growth at 10 µM (IGROV-1): 15.9%
inhibition of growth at 10 µM (MDA-MB-435): < 1%
inhibition of growth at 10 µM (SNB-75): 26.9%
inhibition of growth at 10 µM (NCI-H460): < 1%
inhibition of growth at 10 µM (LOX IMVI): < 1%
inhibition of growth at 10 µM (NCI-H322M): < 1%
inhibition of growth at 10 µM (OVCAR-8): < 1%
inhibition of growth at 10 µM (NCI-H226): 14.1%
inhibition of growth at 10 µM (MDA-MB-231): 14.5%
inhibition of growth at 10 µM (A549): < 1%
inhibition of growth at 10 µM (HT-29): < 1%
inhibition of growth at 10 µM (SW-620): < 1%
inhibition of growth at 10 µM (MDA-MB-468): < 1%
inhibition of growth at 10 µM (SK-MEL-28): < 1%
inhibition of growth at 10 µM (HL-60): < 1%
inhibition of growth at 10 µM (HCT-15): < 1%
inhibition of growth at 10 µM (Malme-3M): < 1%
inhibition of growth at 10 µM (BT-549): < 1%
inhibition of growth at 10 µM (SF-539): 12.3%
inhibition of growth at 10 µM (COLO 205): < 1%
inhibition of growth at 10 µM (MOLT-4): < 1%
inhibition of growth at 10 µM (HOP-62): 14.4%
inhibition of growth at 10 µM (U-251): < 1%
inhibition of growth at 10 µM (RPMI-8226): < 1%
inhibition of growth at 10 µM (RXF 393): < 1%
inhibition of growth at 10 µM (CAKI-1): 20.8%
inhibition of growth at 10 µM (OVCAR-3): < 1%
inhibition of growth at 10 µM (SR): 26.9%
inhibition of growth at 10 µM (HCT-116): < 1%
inhibition of growth at 10 µM (SNB-19): < 1%
inhibition of growth at 10 µM (Hs-578T): < 1%
inhibition of growth at 10 µM (UO-31): 34.1%
inhibition of growth at 10 µM (HCC 2998): < 1%
inhibition of growth at 10 µM (MCF7): 1%
inhibition of growth at 10 µM (SN12C): < 1%
inhibition of growth at 10 µM (SK-MEL-2): < 1%
inhibition of growth at 10 µM (SK-MEL-5): < 1%
inhibition of growth at 10 µM (NCI-H522): < 1%
inhibition of growth at 10 µM (786-0): < 1%
inhibition of growth at 10 µM (OVCAR-5): < 1%
inhibition of growth at 10 µM (CCRF-CEM): < 1%
inhibition of growth at 10 µM (T47D): 17.4%
inhibition of growth at 10 µM (EKVX): 14.3%
inhibition of growth at 10 µM (NCI-H23): 11.7%
inhibition of growth at 10 µM (KM12): < 1%

N#Cc1c(-c2ccc(Cl)cc2)nc(N/N=C/c2cccc(O)c2)nc1N1CCOCC1
inhibition of growth at 10 µM (K562): 54.9%
inhibition of growth at 10 µM (IGROV-1): 35.1%
inhibition of growth at 10 µM (MDA-MB-435): 13%
inhibition of growth at 10 µM (SNB-75): 53.9%
inhibition of growth at 10 µM (NCI-H460): 22.1%
inhibition of growth at 10 µM (LOX IMVI): 38.2%
inhibition of growth at 10 µM (NCI-H322M): 13.7%
inhibition of growth at 10 µM (OVCAR-8): 34.6%
inhibition of growth at 10 µM (NCI-H226): 36.7%
inhibition of growth at 10 µM (MDA-MB-231): < 1%
inhibition of growth at 10 µM (A549): 27.3%
inhibition of growth at 10 µM (HT-29): 30.2%
inhibition of growth at 10 µM (SW-620): 35.2%
inhibition of growth at 10 µM (MDA-MB-468): 12.6%
inhibition of growth at 10 µM (SK-MEL-28): 22.9%
inhibition of growth at 10 µM (HL-60): 33.4%
inhibition of growth at 10 µM (HCT-15): 55.3%
inhibition of growth at 10 µM (Malme-3M): < 1%
inhibition of growth at 10 µM (BT-549): 26.9%
inhibition of growth at 10 µM (SF-539): 32.2%
inhibition of growth at 10 µM (COLO 205): 14.8%
inhibition of growth at 10 µM (MOLT-4): 60.2%
inhibition of growth at 10 µM (HOP-62): 21.2%
inhibition of growth at 10 µM (U-251): 14.2%
inhibition of growth at 10 µM (RPMI-8226): 62.6%
inhibition of growth at 10 µM (RXF 393): < 1%
inhibition of growth at 10 µM (CAKI-1): 29.9%
inhibition of growth at 10 µM (OVCAR-3): 22.3%
inhibition of growth at 10 µM (SR): 95.3%
inhibition of growth at 10 µM (HCT-116): 42.1%
inhibition of growth at 10 µM (SNB-19): 13.1%
inhibition of growth at 10 µM (Hs-578T): 10.6%
inhibition of growth at 10 µM (UO-31): 64.3%
inhibition of growth at 10 µM (HCC 2998): < 1%
inhibition of growth at 10 µM (MCF7): < 39.9%
inhibition of growth at 10 µM (SN12C): 21.7%
inhibition of growth at 10 µM (SK-MEL-2): < 1%
inhibition of growth at 10 µM (SK-MEL-5): 23.5%
inhibition of growth at 10 µM (NCI-H522): 25.2%
inhibition of growth at 10 µM (786-0): 35.7%
inhibition of growth at 10 µM (OVCAR-5): < 1%
inhibition of growth at 10 µM (CCRF-CEM): 63.8%
inhibition of growth at 10 µM (T47D): 35.4%
inhibition of growth at 10 µM (EKVX): 33.4%
inhibition of growth at 10 µM (NCI-H23): < 1%
inhibition of growth at 10 µM (KM12): 24%
